Measured values from ChEMBL document CHEMBL4002604, “Evaluation of biological properties of 3,3',4,4'-benzophenonetetracarboxylic dianhydride derivatives and their ability to inhibit hexokinase activity” (2017).

How the values were obtained:
P19 [1] = assay: Cytotoxicity against undifferentiated mouse P19 cells assessed as metabolic activity at 1 to 100 uM after 24 hrs by resazurin assay relative to control; assay type: functional
Procedure, shortened: (§1)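 Metabolic activity by resazurin reduction in undifferentiated (P19SCs) or differentiated (P19dCs) P19 cells. Exposure to 1, 10 or 100 µM for 24, 48 or 72 h. Read-out relative to untreated control. Significance vs control at p<0.05.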

P19 [2] = assay: Cytotoxicity against undifferentiated mouse P19 cells assessed as mitochondrial superoxide anion level at 1 uM after 24 hrs by MitoSox dye based fluorescence assay relative to control; assay type: functional
Procedure, shortened: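 Undifferentiated (P19SCs) or differentiated (P19dCs) P19 cells incubated 24 or 72 h with 1 or 100 µM. Mitochondrial membrane potential and mitochondrial superoxide levels measured and expressed relative to untreated control. Means ± SD from 4 independent measurements, at least 4 repeats each. Significance at p<0.05.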

P19 [3] = assay: Cytotoxicity against undifferentiated mouse P19 cells assessed as metabolic activity at 1 to 100 uM after 72 hrs by resazurin assay relative to control; assay type: functional; procedure, shortened: as §1
P19 [4] = assay: Cytotoxicity against undifferentiated mouse P19 cells assessed as cell mass at 1 to 100 uM after 72 hrs by SRB assay relative to control; assay type: functional
Procedure, shortened: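 Cell mass by SRB assay in P19 cells (CRL-1825), either undifferentiated (P19SCs) or differentiated (P19dCs). Cells exposed to 1, 10 or 100 µM for 24, 48 or 72 h. Values expressed relative to untreated control. Means ± SD from at least 4 independent measurements, 6 repeats each. Significance vs control at p<0.05.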

[5] = target: T1, Hexokinase-2 (Mus musculus) (UniProt O08528); assay: Potency index, ratio of compound effect to 2-DG effect for inhibition of HK2 in mouse undifferentiated P19 cells
T1 sequence (whole entry): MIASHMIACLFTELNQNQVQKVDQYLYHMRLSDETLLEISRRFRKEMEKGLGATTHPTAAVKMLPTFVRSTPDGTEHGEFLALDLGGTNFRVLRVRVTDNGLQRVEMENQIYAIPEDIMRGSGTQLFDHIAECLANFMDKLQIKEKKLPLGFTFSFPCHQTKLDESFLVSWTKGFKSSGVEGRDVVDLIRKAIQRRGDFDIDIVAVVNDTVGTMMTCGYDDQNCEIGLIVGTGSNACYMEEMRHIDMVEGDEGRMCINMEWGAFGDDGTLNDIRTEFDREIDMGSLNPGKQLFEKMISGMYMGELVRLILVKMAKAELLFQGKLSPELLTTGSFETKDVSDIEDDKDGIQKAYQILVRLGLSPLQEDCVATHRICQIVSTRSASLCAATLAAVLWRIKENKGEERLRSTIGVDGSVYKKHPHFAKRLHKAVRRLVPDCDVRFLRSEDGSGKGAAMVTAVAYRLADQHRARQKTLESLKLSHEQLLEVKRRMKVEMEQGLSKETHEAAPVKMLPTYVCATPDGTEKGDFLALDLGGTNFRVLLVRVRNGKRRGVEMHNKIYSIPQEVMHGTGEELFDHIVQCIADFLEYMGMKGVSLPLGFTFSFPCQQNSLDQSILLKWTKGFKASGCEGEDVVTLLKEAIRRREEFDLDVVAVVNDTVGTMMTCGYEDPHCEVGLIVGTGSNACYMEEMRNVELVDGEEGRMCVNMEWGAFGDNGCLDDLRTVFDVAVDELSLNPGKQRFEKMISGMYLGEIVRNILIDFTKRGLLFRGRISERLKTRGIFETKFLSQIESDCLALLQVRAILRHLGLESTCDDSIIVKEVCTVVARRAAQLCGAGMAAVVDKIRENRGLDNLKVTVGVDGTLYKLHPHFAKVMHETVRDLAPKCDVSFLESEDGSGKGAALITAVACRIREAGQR

Ratio [5]: > 500
Compound: O=C(c1ccc2c(c1)C(=O)N(c1cccc(O)c1)C2=O)c1ccc2c(c1)C(=O)N(c1cccc(O)c1)C2=O
Activity (P19 [1]): 102.6%
Activity (P19 [2]): 83.2%
Activity (P19 [3]): 59.8%
Activity (P19 [4]): 58.9%
